Source: PubChem
Many of the other results were omitted from the sample, so hits are more common in it than they were.
IDH1 R132H inh: blocks human IDH1 R132H reductase activity. inhibition, % at 10 µM. diaphorase/resazurin fluorescence, 60 min. actives 0.18% (n = 70,000). AID 624101; in the data active means inhibition above about 34%; inconclusive means no clear call, values can overlap the other calls; inactive means below about 11%;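 further: 0% = DMSO and 100% = no enzyme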
Target sequence (O75874 whole entry R132H): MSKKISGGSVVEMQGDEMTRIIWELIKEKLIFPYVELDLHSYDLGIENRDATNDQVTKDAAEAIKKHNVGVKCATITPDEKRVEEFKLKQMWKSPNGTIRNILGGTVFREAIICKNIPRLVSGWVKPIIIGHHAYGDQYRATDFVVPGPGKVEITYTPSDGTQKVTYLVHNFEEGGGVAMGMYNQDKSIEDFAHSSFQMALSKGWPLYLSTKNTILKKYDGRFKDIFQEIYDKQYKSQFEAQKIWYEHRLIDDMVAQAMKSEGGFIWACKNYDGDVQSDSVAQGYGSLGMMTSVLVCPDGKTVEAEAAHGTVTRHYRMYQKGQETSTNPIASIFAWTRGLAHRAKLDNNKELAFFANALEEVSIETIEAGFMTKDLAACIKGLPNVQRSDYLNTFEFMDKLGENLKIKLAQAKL
GASC1 inh: inhibitors of human demethylase GASC-1 KDM4C; Q9H3R0; GST-KDM4C 2-372, H3K9me3 peptide, LANCE TR-FRET; inhibition, % at 12.5 µM; actives 0.15% (n = 96,000);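 active means mean replicate inhibition above about 25%, with at least 55% of replicates also reaching it, limit read from the data, passing the limit was not always enough; inconclusive means only one of those two conditions met; inactive means neither condition met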
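Test system: N-terminal GST-fused human GASC-1 (KDM4C) fragment, residues 2-372; quantity: GASC-1 enzyme at 10 nM final in reaction; dosing: single dose; schedule: 30 min demethylation and 1 h detection at room temperature; signal: LANCE TR-FRET, excitation 340 nm, emissions 618 and 671 nm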
T cruzi growth-1: inhibitors of T. cruzi proliferation; T. cruzi beta-gal in NIH3T3, GalScreen luminescence, 90 h; inhibition, % at 8.34 µM; actives 5.9% (n = 77,000);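 active means mean inhibition above about 93%, with at least 55% of replicates each passing it, limit read from the data, passing the limit was not always enough; inconclusive means only one of those two conditions holds; inactive means neither condition holds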
T cruzi growth-2: Trypanosoma cruzi proliferation inhibition; shares compounds with T cruzi growth-1; T. cruzi beta-gal in NIH3T3, GalScreen luminescence, 90 h; inhibition, % at 8.35 µM; actives 72% (n = 5,600); AID 651739;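 active means mean replicate inhibition above about 95% and at least 55% of replicates individually reaching it, limit read from the data; inconclusive means only one of the two criteria is met; inactive means neither criterion is met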
T cruzi growth-3: Trypanosoma cruzi proliferation inhibition. shares compounds with T cruzi growth-1. T. cruzi beta-gal in NIH3T3, GalScreen luminescence, 90 h. inhibition, % at 2.09 µM. actives 21% (n = 5,600);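 active means mean inhibition above about 95%, with at least 55% of replicates also reaching it, limit read from the data; inconclusive means meets just one of the two conditions; inactive means meets neither condition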;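 further: plate controls were neutral control median for no effect and positive control median for full effect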
NIH3T3 tox: cytotoxicity in mouse NIH/3T3 fibroblasts; NIH/3T3 viability, CellTiter-Glo ATP luminescence, 90 h; cytotoxicity (signal decrease), % at 8.35 µM; shares compounds with T cruzi growth-1; actives 14% (n = 5,600);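 active means mean signal decrease across replicates above about 35% based on untreated-well scatter, with enough replicates individually passing, limit read from the data; inconclusive means no rule stated though some were filed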;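 further: 0% = median of neutral control wells and 100% = median of positive control wells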
NIH3T3 tox 2: NIH/3T3 (mouse) viability loss; shares compounds with T cruzi growth-1; NIH/3T3 viability, CellTiter-Glo ATP luminescence, 90 h; inhibition, % at 24.9 µM; actives 56% (n = 5,600);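 active means mean loss of cell viability signal at or above a set limit, and enough replicates individually reaching it; inconclusive means meets only the mean limit or only the replicate share; inactive means meets neither condition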;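 further: 0% = median of neutral control wells and 100% = median of positive control wells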
The depositor's hits bear a star; ? = inconclusive; · = no result shown.

SMILES | IDH1 R132H inh | GASC1 inh | T cruzi growth-1 | T cruzi growth-2 | T cruzi growth-3 | NIH3T3 tox | NIH3T3 tox 2
O=C([C@H]1N[C@H]2c3ccc(C4=CCCCC4)c(=O)n3C[C@H]2[C@@H]1CO)N1CCC(Cc2ccccc2)CC1 | · | -2 | 33 | · | · | · | ·
Cc1ccc(S(=O)(=O)N(C)C[C@@H]2OCCCC[C@@H](C)Oc3ccc(NC(=O)Nc4ccc(F)cc4)cc3C(=O)N([C@H](C)CO)C[C@H]2C)cc1 | · | -1 | 114* | 109* | 109* | -3 | 24
O=C(C[C@H]1CC[C@@H]2[C@H](COC[C@H](O)CN2Cc2cccc(C(F)(F)F)c2)O1)NCc1ccccc1 | · | 1 | 37 | · | · | · | ·
C[C@H](CO)N1C[C@H](C)[C@@H](CN(C)C(=O)Nc2cc(F)ccc2F)Oc2cc(C#CC3CCCC3)ccc2S1(=O)=O | 2 | · | · | · | · | · | ·
O=C(COc1ccc(C(=O)Nc2ccc(F)cc2)cc1)Nc1cc(Cl)cc(Cl)c1 | 0 | · | · | · | · | · | ·
COc1cccc(NC(=O)N(C)C[C@H]2Oc3ncc(C#Cc4ccccc4)cc3C(=O)N([C@H](C)CO)C[C@@H]2C)c1 | 0 | · | 110* | 108* | 88 | ? | 28*
O=S(=O)(c1ccccc1)N1CCCCN2[C@H](CO)[C@H](c3ccc(C#Cc4ccccn4)cc3)[C@H]2C1 | · | 1 | 72 | · | · | · | ·
C[C@@H]1CCCCO[C@H](CN(C)C(=O)c2ccccc2)[C@@H](C)CN([C@H](C)CO)C(=O)c2cc(NC(=O)Nc3ccc(C(F)(F)F)cc3)ccc2O1 | -2 | 0 | ? | 106* | 59 | 5 | 33*
C[C@@H]1CN([C@@H](C)CO)C(=O)Cc2cc(NC(=O)c3ccncc3)ccc2O[C@H]1CN(C)C(=O)Nc1ccc2c(c1)OCO2 | 0 | 0 | 48 | · | · | · | ·
CCCN(C)C[C@@H]1Oc2cc(C#CCC(C)C)ccc2S(=O)(=O)N([C@@H](C)CO)C[C@@H]1C | -1 | 0 | 108* | 110* | 110* | 14 | 104*
O=C(Nc1ccc2c(c1)[C@H]1C[C@@H](CC(=O)N3CCc4ccccc4C3)O[C@@H](CO)[C@H]1O2)Nc1ccccc1F | 0 | -8 | · | · | · | · | ·
COCC(=O)N1CCCCN2[C@@H](CO)[C@@H](c3ccc(C#Cc4cccnc4)cc3)[C@@H]2C1 | · | 1 | 30 | · | · | · | ·
O=[N+]([O-])c1ccc(S(=O)(=O)NCc2cccnc2)cc1 | 0 | · | · | · | · | · | ·
Cc1sc2nc(SCc3cc(=O)[nH][nH]3)nc(N)c2c1C | 0 | · | · | · | · | · | ·
CO[C@H]1CN(C)C(=O)c2cc(NS(=O)(=O)c3ccccc3)ccc2OC[C@@H](C)N(Cc2ccccn2)C[C@H]1C | 0 | -2 | 2 | · | · | · | ·
COCC(=O)N1CCCCN2[C@@H](CO)[C@H](c3ccc(-c4ccc(OC)cc4)cc3)[C@@H]2C1 | · | 0 | 104* | 72 | 52 | 18 | 19
C[C@@H]1CN([C@H](C)CO)C(=O)c2cc(C3=CCCC3)cnc2O[C@H]1CN(C)C(=O)Nc1ccc(C(F)(F)F)cc1 | · | 0 | 102* | 98* | 44 | 23 | 59*
Cc1cc(C(=O)O)ccc1NC(=O)C1CC=CCC1C(=O)O (centres undefined) | 0 | · | · | · | · | · | ·
O=S(=O)(c1ccc(F)cc1)N1CCCCN2[C@H](C1)[C@@H](c1ccc(-c3ccccc3)cc1)[C@@H]2CO | · | 1 | 103* | 108* | 74 | 13 | 62*
COC(=O)COc1ccc(NC(=O)c2ccc([N+](=O)[O-])c(C)c2)cc1 | 0 | · | · | · | · | · | ·
C[C@@H]1CN([C@H](C)CO)C(=O)c2c(c3ccccc3n2C)-c2ccccc2CO[C@@H]1CN(C)S(=O)(=O)c1cn(C)cn1 | · | -2 | 90 | · | · | · | ·
O=C(O)/C=C/C(=O)N(Cc1ccccc1)Cc1ccccc1 | 0 | · | · | · | · | · | ·
